A word on the pKb: it is the Kb on a negative log10 scale, so that one unit is a factor of ten. Usually Ki stands for a measure of affinity in units of concentration, obtained from inhibition or displacement. Read a high Ki as a looser hold on the target.

The values that follow come from ChEMBL document CHEMBL1142937, “Synthesis, affinity profile, and functional activity of muscarinic antagonists with a 1-methyl-2-(2,2-alkylaryl-1,3-oxathiolan-5-yl)pyrrolidine structure” (J Med Chem, 2007).

Assay [1] deals with Muscarinic acetylcholine receptor M3 (Cavia porcellus) (UniProt Q8VH26). Nature of the assay: Antagonist activity at muscarinic receptor M3 assessed as contraction of guinea pig ileum. The class given is functional, tissue-based. The settings on record: filed as antagonist. The method, boiled down:
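Isolated guinea pig tissue preparations (stimulated left atria, ileum, lung strips), run in vitro by a previously described protocol, with the ileum method slightly modified. Agonist dose–response curves were recorded before and after one or two antagonist concentrations. pKb = log(DR−1) − log[B], where DR is the ratio of agonist ED50 after/before antagonist. Some cases were expressed as pA2 from Schild plots constrained to slope −1.0.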

The target of assay [2] is T1, Muscarinic acetylcholine receptor M4 (Homo sapiens, UniProt P08173).
T1 sequence (P08173 whole entry): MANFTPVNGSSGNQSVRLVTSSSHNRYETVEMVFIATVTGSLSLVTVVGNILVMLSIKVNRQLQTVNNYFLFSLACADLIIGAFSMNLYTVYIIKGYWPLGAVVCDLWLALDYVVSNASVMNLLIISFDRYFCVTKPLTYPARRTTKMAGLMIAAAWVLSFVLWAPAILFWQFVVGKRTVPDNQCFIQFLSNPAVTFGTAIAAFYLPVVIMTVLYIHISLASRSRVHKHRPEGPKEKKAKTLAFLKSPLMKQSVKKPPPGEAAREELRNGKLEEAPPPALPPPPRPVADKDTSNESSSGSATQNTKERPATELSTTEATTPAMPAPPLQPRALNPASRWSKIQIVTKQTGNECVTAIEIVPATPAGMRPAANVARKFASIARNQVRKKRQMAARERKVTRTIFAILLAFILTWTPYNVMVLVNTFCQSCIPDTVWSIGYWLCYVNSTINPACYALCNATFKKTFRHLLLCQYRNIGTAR
Nature of the assay: Binding affinity to human cloned muscarinic receptor M4 expressed in CHO cells. It is filed as cell-based.

Assay [3] concerns Muscarinic acetylcholine receptor M2 (Cavia porcellus). Put plainly: Antagonist activity at muscarinic receptor M2 assessed as contraction of electrically-stimulated guinea pig left atria. The settings on record: for pKb: filed as antagonist; for Kb: read-out: pA2 (converted).
For assay [4], the target named is T2, Muscarinic acetylcholine receptor M1 (Homo sapiens, UniProt P11229).
T2 sequence (P11229 whole entry): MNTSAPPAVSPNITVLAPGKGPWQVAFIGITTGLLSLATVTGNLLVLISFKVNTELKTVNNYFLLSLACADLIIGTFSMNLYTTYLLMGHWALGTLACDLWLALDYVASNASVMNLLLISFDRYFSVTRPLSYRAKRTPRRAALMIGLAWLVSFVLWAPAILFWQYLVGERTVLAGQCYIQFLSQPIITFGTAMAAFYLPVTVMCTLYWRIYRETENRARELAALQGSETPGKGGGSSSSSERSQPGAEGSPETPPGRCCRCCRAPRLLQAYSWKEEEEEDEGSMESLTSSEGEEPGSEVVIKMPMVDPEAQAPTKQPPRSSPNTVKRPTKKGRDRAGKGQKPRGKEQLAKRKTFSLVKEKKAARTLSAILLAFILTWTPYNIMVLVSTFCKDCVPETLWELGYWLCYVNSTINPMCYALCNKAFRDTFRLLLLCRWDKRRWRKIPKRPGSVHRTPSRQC
Put plainly: Binding affinity to human cloned muscarinic receptor M1 expressed in CHO cells. The class given is cell-based.

Assay [5] deals with Muscarinic acetylcholine receptor M4, putative (Cavia porcellus). Nature of the assay: Antagonist activity at putative muscarinic receptor M4 assessed as contraction of electrically-stimulated guinea pig lung strips. The settings on record: filed as antagonist.
Assay [6] deals with Muscarinic acetylcholine receptor M3 (Homo sapiens, UniProt P20309). Put plainly: Binding affinity to human cloned muscarinic receptor M3 expressed in CHO cells. The class given is cell-based.
The target of assay [7] is T3, Muscarinic acetylcholine receptor M5 (Homo sapiens, UniProt P08912).
T3 sequence (P08912 whole entry): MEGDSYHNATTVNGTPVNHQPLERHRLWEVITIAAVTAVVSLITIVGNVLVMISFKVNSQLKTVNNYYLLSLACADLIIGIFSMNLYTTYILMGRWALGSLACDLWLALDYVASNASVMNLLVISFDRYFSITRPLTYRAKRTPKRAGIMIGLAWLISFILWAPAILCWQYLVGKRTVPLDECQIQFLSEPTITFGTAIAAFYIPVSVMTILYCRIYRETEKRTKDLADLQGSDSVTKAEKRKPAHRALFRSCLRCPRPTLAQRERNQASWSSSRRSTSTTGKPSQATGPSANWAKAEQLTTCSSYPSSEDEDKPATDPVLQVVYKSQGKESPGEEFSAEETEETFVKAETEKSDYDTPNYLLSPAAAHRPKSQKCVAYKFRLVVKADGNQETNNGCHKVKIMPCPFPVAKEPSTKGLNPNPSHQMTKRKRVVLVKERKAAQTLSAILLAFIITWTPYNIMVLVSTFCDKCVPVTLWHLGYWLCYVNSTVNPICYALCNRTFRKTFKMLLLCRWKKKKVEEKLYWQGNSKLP
Nature of the assay: Binding affinity to human cloned muscarinic receptor M5 expressed in CHO cells. It is filed as cell-based. The method, boiled down:
(§1)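 Equilibrium radioligand binding on CHO cells expressing the cloned human muscarinic subtype. Affinity is reported as pKi.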

The subject of assay [8] is Muscarinic acetylcholine receptor M1, putative (Oryctolagus cuniculus). The settings on record: Vas deferens, filed as antagonist.
The target of assay [9] is T4, Muscarinic acetylcholine receptor M2 (Homo sapiens, UniProt P08172).
T4 sequence (P08172 whole entry): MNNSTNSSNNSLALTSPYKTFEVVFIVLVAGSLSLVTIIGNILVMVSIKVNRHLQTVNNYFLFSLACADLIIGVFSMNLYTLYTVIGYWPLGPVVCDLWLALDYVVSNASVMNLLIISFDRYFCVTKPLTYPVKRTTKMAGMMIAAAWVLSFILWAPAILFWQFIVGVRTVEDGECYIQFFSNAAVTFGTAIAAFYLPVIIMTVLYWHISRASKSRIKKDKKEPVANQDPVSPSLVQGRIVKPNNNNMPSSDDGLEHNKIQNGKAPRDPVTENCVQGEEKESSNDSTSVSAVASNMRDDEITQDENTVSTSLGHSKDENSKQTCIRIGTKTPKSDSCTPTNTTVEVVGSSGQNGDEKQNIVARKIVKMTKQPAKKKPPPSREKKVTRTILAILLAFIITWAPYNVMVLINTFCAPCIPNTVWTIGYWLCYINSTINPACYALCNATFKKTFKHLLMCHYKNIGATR
Nature of the assay: Binding affinity to human cloned muscarinic receptor M2 expressed in CHO cells. It is filed as cell-based. The method, boiled down:
as §1

Sequence of Muscarinic acetylcholine receptor M3 (Cavia porcellus) (Q8VH26 1-587): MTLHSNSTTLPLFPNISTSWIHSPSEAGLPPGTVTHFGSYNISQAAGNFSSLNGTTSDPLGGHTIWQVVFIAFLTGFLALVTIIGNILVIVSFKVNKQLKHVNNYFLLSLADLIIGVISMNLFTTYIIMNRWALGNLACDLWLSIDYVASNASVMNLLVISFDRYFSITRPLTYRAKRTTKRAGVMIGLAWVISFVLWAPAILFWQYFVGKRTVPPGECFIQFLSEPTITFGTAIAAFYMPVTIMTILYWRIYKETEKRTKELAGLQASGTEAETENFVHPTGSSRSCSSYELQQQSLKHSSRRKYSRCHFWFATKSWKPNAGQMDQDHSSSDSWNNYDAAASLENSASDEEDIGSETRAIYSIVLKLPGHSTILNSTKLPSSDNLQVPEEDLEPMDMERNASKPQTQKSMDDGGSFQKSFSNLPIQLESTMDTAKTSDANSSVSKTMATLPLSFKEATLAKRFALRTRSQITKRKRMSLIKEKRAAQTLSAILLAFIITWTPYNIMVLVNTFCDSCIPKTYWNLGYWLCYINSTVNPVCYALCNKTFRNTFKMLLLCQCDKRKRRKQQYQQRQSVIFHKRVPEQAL
Sequence of Muscarinic acetylcholine receptor M3 (P20309 whole entry): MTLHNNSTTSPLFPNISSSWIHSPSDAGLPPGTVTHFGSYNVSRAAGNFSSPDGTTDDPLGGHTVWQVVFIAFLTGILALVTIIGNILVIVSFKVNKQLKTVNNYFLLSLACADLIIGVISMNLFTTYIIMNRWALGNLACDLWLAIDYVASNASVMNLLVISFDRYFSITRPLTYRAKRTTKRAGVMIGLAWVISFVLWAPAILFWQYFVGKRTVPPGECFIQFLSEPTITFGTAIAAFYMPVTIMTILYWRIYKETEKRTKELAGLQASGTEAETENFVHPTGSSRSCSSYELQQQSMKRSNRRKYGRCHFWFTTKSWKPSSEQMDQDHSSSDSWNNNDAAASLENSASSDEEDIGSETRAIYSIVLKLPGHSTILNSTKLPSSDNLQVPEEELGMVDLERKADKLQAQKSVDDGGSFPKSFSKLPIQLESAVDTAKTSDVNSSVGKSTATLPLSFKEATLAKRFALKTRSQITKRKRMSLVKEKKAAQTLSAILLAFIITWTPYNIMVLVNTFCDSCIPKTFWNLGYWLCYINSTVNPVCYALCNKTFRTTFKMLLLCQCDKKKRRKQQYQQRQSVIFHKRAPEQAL

Take `CN1CCC[C@@H]1[C@@H]1CSC(c2ccccc2)(c2ccccc2)O1`: the pKb is 8.44 in assay [1], 7.97 in [3], 6.06 in assay [5] and 8.66 in [8]. Further, the Ki in assay [2] is 2 nM (antagonist); in assay [4] it was 0.759 nM (antagonist); in [6], 2.45 nM (antagonist); in assay [7] it was 3.24 nM (antagonist); in assay [9] it was 2.75 nM (antagonist).
Turning to `C[N+]1(C)CCC[C@@H]1[C@@H]1CS[C@](c2ccccc2)(C2CCCCC2)O1`, the negative logarithm of the Kb (pKb) in [1] was 8.84; in assay [3], 8.54; in assay [5] it was 6.55; in assay [8] it was 8.49. In addition, the Ki in assay [2] is recorded as 1.82 nM (antagonist); in [4], 0.955 nM (antagonist); in assay [6] it was 4.9 nM (antagonist); in [7], 3.24 nM (antagonist); in assay [9], 1.48 nM (antagonist).
Regarding `C[N+]1(C)CCC[C@H]1[C@H]1CSC(c2ccccc2)(c2ccccc2)O1`, the pKb in assay [1] was 9.16; in assay [3] it was 8.78; in [5], 7.79; in assay [8], 9.56. Besides, the inhibition constant (Ki) in assay [2] is 0.468 nM (antagonist); in assay [4], 0.295 nM (antagonist); in assay [6], 0.741 nM (antagonist); in assay [7], 0.407 nM (antagonist); in assay [9], 0.468 nM (antagonist).
Consider `C[N+]1(C)CCC[C@H]1[C@H]1CS[C@](c2ccccc2)(C2CCCCC2)O1`, for which the figures for the pKb in assay [1], in assay [5] and in assay [8] were 8.5, 7.47 and 9.52, respectively. The Ki is on record as 0.871 nM (antagonist) in assay [2]; 0.251 nM (antagonist) in [4]; 0.589 nM (antagonist) in assay [6]; 0.2 nM (antagonist) in [7]; 0.776 nM (antagonist) in assay [9]. In addition, in assay [3], the Kb is reported as 4.27 nM (antagonist).
Turning to `C[N+]1(C)CCC[C@H]1[C@H]1CS[C@@](c2ccccc2)(C2CCCCC2)O1`, the pKb in assay [1] was 9.66; in [5] it was 7.99; in assay [8] it was 9.97. Further, the Ki in [2] is 0.871 nM (antagonist); in [4] it was 0.117 nM (antagonist); in assay [6] it was 0.339 nM (antagonist); in assay [7] it was 0.107 nM (antagonist); in assay [9] it was 0.955 nM (antagonist). In addition, the Kb in [3] is on record as 1 nM (antagonist).
For the compound `C[N+]1(C)CCC[C@@H]1[C@@H]1CS[C@@](c2ccccc2)(C2CCCCC2)O1`, the pKb in assay [1] was 8.79; in assay [3], 8.6; in assay [5] it was 6.47; in assay [8], 9.53. The Ki is given as 0.708 nM (antagonist) in assay [2]; 0.501 nM (antagonist) in assay [4]; 0.912 nM (antagonist) in [6]; 0.776 nM (antagonist) in assay [7]; 0.832 nM (antagonist) in assay [9].
Take `CN1CCC[C@@H]1[C@@H]1CS[C@](c2ccccc2)(C2CCCCC2)O1`: the pKb is 8.55 in assay [1], 8.07 in [3], 6.03 in [5] and 9.16 in assay [8]. For the same compound, the Ki in assay [2] was 1 nM (antagonist); in [4], 0.347 nM (antagonist); in [6], 2.19 nM (antagonist); in [7] it was 2 nM (antagonist); in assay [9], 1.07 nM (antagonist).
Regarding `CN1CCC[C@H]1[C@H]1CS[C@@](c2ccccc2)(C2CCCCC2)O1`, the pKb in assay [1] was 8.92; in assay [3], 8.82; in assay [5] it was 6.22; in [8] it was 7.41. Also, the Ki is reported as 2.34 nM (antagonist) in assay [2]; 1.38 nM (antagonist) in assay [4]; 0.891 nM (antagonist) in assay [6]; 1.35 nM (antagonist) in [7]; 2.75 nM (antagonist) in assay [9].
Turning to `CN1CCC[C@H]1[C@H]1CSC(c2ccccc2)(c2ccccc2)O1`, the pKb in [1] is 8.05; in [3] it was 7.58; in assay [5], 6.41; in assay [8], 7.93. For the same compound, the Ki in [2] is 3.31 nM (antagonist); in assay [4], 3.47 nM (antagonist); in [6], 5.25 nM (antagonist); in [7], 5.62 nM (antagonist); in assay [9], 4.9 nM (antagonist).
As to `C[N+](C)(C)C[C@@H]1CS[C@@](c2ccccc2)(C2CCCCC2)O1`, the pKb in assay [1] is 8.79; in assay [3] it was 8.47; in [5], 6.24; in assay [8], 8.81. Further, the Ki in [2] was 6.17 nM (antagonist); in assay [4] it was 1.1 nM (antagonist); in [6] it was 1.78 nM (antagonist); in [7] it was 2.82 nM (antagonist); in assay [9] it was 7.59 nM (antagonist).
On to `C[N+]1(C)CCC[C@@H]1[C@@H]1CSC(c2ccccc2)(c2ccccc2)O1`, for which the pKb was 8.26 in [1], 7.76 in [3], 6.52 in assay [5] and 8.49 in assay [8]. Moreover, the inhibition constant (Ki) in assay [2] is listed as 3.47 nM (antagonist); in assay [4], 2.34 nM (antagonist); in [6], 5.01 nM (antagonist); in assay [7] it was 3.47 nM (antagonist); in assay [9] it was 3.39 nM (antagonist).
On to `CN1CCC[C@H]1[C@H]1CS[C@](c2ccccc2)(C2CCCCC2)O1`, for which the pKb in [1] is 7.7; in [3], 6.91; in assay [5] it was 5.92; in [8] it was 8.32. Further, the Ki was 1.2 nM (antagonist) in assay [2]; 1.48 nM (antagonist) in assay [4]; 1.7 nM (antagonist) in assay [6]; 2 nM (antagonist) in assay [7]; 4.27 nM (antagonist) in assay [9].
